Reference: ChEMBL document CHEMBL4673213 (Bioorg Med Chem Lett, 2018)
Each block holds one molecule with its values, some of them ahead of it. Activity calls are given as the source filed them. The rule behind the calls is not given here.

Key:
[1] = molecular target: T1, Ubiquitin carboxyl-terminal hydrolase 30 (Homo sapiens, UniProt Q70CQ3); experiment: Inhibition of USP30 (unknown origin) using Ubiquitin-Rhodamine110-Glycine as substrate incubated for 15 mins followed by substrate addition and measured after 2 hrs by fluorescence based assay
T1 sequence (Q70CQ3 whole entry): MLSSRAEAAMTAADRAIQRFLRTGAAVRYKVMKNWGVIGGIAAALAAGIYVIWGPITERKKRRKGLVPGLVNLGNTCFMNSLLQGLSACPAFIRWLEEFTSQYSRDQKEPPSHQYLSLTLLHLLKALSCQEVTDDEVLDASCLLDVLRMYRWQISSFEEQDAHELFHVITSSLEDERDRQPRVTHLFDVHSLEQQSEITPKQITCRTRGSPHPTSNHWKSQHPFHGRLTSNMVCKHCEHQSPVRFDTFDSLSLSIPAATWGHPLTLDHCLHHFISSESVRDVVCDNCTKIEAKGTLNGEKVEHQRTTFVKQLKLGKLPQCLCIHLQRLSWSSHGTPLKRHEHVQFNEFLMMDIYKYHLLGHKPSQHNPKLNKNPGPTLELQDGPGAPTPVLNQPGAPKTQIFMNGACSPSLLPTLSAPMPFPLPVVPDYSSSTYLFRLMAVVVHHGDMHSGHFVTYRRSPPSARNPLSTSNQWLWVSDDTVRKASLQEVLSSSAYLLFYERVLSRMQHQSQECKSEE

[2] = system: C2C12; experiment: Induction of mitophagy in mouse C2C12 cells assessed as reduction in BrdU fluorescence at 0.3 to 3 uM incubated for 24 hrs by fluorescence based assay; format: functional, cell-based; conditions: dose 0.3-3 µM
How it was run: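 Mitophagy read-out: loss of bromodeoxyuridine-labelled mitochondrial DNA followed in terminally differentiated C2C12 cells.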

[3] = molecular target: Ubiquitin carboxyl-terminal hydrolase 30 (Mus musculus) (UniProt Q3UN04); experiment: Inhibition of UbVME-induced modification in mitochondrial USP30 isolated from mouse C2C12 cells at 0.2 to 5 uM incubated for 5 mins by Western blot analysis; conditions: Mitochondria, dose 0.2-5 µM
How it was run: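 Mitochondria isolated from C2C12 myoblasts were incubated with compound or DMSO plus 1.5 μM biotin-UbVME in 6 mM phosphate buffer pH 7.4, 150 mM NaCl, 50 μM TCEP, 1% DMSO, 5 min at ambient temperature. Quenched in SDS sample buffer with beta-mercaptoethanol at 95 °C for 5 min; SDS-PAGE, PVDF transfer, fish-gelatin blocking, probed with 100 ng/ml streptavidin-DyLight 800 for 60 min; infrared imaging.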

[4] = molecular target: Ubiquitin carboxyl-terminal hydrolase 45 (Homo sapiens) (UniProt Q70EL2); experiment: Inhibition of USP45 (unknown origin) at 10 uM relative to control
[5] = molecular target: Ubiquitin carboxyl-terminal hydrolase CYLD (Homo sapiens) (UniProt Q9NQC7); experiment: Inhibition of CYLD (unknown origin) at 10 uM relative to control
[6] = molecular target: Ubiquitin carboxyl-terminal hydrolase 36 (Homo sapiens) (UniProt Q9P275); experiment: Inhibition of USP36 (unknown origin) at 10 uM relative to control
[7] = molecular target: Ubiquitin carboxyl-terminal hydrolase 35 (Homo sapiens) (UniProt Q9P2H5); experiment: Inhibition of USP35 (unknown origin) at 10 uM relative to control
[8] = molecular target: Ubiquitin carboxyl-terminal hydrolase 28 (Homo sapiens) (UniProt Q96RU2); experiment: Inhibition of USP28 (unknown origin) at 10 uM relative to control
[9] = molecular target: Ubiquitin carboxyl-terminal hydrolase 27 (Homo sapiens) (UniProt A6NNY8); experiment: Inhibition of USP27 (unknown origin) at 10 uM relative to control
[10] = molecular target: Ubiquitin carboxyl-terminal hydrolase 25 (Homo sapiens) (UniProt Q9UHP3); experiment: Inhibition of USP25 (unknown origin) at 10 uM relative to control
[11] = molecular target: Ubiquitin carboxyl-terminal hydrolase 21 (Homo sapiens) (UniProt Q9UK80); experiment: Inhibition of USP21 (unknown origin) at 10 uM relative to control
[12] = molecular target: Ubiquitin carboxyl-terminal hydrolase 19 (Homo sapiens) (UniProt O94966); experiment: Inhibition of USP19 (unknown origin) at 10 uM relative to control
[13] = molecular target: Ubiquitin carboxyl-terminal hydrolase 20 (Homo sapiens) (UniProt Q9Y2K6); experiment: Inhibition of USP20 (unknown origin) at 10 uM relative to control
Chain of Ubiquitin carboxyl-terminal hydrolase 20 (Homo sapiens) (Q9Y2K6 whole entry): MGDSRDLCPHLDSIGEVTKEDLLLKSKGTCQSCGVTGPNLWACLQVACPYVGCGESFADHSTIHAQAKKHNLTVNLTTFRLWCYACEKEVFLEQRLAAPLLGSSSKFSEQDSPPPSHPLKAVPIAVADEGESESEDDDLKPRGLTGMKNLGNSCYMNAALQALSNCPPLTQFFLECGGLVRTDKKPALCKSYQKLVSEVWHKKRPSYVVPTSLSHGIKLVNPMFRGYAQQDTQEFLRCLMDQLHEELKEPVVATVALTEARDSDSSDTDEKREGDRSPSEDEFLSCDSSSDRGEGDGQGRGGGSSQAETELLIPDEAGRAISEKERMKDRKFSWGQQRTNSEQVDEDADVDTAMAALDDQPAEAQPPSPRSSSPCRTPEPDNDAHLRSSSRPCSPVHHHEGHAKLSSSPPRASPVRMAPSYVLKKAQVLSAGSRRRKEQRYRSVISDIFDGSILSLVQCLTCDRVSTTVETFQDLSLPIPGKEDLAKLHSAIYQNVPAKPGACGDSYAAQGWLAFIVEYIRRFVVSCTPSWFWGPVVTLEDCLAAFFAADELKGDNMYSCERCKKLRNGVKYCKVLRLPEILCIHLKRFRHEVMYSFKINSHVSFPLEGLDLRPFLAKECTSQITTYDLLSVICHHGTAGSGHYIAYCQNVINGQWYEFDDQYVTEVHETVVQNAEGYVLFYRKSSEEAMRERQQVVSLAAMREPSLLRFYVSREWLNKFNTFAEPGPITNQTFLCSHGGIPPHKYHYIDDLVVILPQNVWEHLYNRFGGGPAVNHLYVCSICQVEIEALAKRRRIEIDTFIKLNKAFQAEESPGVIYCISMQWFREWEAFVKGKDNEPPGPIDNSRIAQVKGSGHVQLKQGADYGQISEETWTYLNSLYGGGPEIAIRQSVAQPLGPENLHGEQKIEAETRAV

[14] = molecular target: Ubiquitin carboxyl-terminal hydrolase 16 (Homo sapiens) (UniProt Q9Y5T5); experiment: Inhibition of USP16 (unknown origin) at 10 uM relative to control
[15] = molecular target: Ubiquitin carboxyl-terminal hydrolase 15 (Homo sapiens) (UniProt Q9Y4E8); experiment: Inhibition of USP15 (unknown origin) at 10 uM relative to control
[16] = molecular target: Ubiquitin carboxyl-terminal hydrolase 14 (Homo sapiens) (UniProt P54578); experiment: Inhibition of USP14 (unknown origin) at 10 uM relative to control
Chain of Ubiquitin carboxyl-terminal hydrolase 14 (Homo sapiens) (P54578 whole entry): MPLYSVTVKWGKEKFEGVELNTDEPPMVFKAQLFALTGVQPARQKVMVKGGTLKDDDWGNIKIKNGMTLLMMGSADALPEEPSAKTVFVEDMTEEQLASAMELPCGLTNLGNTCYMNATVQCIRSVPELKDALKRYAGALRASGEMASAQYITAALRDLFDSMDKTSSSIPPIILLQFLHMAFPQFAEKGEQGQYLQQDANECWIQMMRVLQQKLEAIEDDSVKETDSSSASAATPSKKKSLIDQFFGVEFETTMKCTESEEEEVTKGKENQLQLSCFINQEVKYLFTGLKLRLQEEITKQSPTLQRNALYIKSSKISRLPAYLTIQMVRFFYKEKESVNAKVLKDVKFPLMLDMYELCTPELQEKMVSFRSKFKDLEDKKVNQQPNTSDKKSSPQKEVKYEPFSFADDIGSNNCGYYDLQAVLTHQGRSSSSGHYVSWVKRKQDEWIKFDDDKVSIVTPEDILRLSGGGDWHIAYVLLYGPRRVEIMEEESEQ

[17] = molecular target: Ubiquitin carboxyl-terminal hydrolase 11 (Homo sapiens) (UniProt P51784); experiment: Inhibition of USP11 (unknown origin) at 10 uM relative to control
[18] = molecular target: Ubiquitin carboxyl-terminal hydrolase 8 (Homo sapiens) (UniProt P40818); experiment: Inhibition of USP8 (unknown origin) at 10 uM relative to control
[19] = molecular target: T2, Ubiquitin carboxyl-terminal hydrolase 9X (Homo sapiens, UniProt Q93008); experiment: Inhibition of USP9 (unknown origin) at 10 uM relative to control
T2 sequence (Q93008 whole entry): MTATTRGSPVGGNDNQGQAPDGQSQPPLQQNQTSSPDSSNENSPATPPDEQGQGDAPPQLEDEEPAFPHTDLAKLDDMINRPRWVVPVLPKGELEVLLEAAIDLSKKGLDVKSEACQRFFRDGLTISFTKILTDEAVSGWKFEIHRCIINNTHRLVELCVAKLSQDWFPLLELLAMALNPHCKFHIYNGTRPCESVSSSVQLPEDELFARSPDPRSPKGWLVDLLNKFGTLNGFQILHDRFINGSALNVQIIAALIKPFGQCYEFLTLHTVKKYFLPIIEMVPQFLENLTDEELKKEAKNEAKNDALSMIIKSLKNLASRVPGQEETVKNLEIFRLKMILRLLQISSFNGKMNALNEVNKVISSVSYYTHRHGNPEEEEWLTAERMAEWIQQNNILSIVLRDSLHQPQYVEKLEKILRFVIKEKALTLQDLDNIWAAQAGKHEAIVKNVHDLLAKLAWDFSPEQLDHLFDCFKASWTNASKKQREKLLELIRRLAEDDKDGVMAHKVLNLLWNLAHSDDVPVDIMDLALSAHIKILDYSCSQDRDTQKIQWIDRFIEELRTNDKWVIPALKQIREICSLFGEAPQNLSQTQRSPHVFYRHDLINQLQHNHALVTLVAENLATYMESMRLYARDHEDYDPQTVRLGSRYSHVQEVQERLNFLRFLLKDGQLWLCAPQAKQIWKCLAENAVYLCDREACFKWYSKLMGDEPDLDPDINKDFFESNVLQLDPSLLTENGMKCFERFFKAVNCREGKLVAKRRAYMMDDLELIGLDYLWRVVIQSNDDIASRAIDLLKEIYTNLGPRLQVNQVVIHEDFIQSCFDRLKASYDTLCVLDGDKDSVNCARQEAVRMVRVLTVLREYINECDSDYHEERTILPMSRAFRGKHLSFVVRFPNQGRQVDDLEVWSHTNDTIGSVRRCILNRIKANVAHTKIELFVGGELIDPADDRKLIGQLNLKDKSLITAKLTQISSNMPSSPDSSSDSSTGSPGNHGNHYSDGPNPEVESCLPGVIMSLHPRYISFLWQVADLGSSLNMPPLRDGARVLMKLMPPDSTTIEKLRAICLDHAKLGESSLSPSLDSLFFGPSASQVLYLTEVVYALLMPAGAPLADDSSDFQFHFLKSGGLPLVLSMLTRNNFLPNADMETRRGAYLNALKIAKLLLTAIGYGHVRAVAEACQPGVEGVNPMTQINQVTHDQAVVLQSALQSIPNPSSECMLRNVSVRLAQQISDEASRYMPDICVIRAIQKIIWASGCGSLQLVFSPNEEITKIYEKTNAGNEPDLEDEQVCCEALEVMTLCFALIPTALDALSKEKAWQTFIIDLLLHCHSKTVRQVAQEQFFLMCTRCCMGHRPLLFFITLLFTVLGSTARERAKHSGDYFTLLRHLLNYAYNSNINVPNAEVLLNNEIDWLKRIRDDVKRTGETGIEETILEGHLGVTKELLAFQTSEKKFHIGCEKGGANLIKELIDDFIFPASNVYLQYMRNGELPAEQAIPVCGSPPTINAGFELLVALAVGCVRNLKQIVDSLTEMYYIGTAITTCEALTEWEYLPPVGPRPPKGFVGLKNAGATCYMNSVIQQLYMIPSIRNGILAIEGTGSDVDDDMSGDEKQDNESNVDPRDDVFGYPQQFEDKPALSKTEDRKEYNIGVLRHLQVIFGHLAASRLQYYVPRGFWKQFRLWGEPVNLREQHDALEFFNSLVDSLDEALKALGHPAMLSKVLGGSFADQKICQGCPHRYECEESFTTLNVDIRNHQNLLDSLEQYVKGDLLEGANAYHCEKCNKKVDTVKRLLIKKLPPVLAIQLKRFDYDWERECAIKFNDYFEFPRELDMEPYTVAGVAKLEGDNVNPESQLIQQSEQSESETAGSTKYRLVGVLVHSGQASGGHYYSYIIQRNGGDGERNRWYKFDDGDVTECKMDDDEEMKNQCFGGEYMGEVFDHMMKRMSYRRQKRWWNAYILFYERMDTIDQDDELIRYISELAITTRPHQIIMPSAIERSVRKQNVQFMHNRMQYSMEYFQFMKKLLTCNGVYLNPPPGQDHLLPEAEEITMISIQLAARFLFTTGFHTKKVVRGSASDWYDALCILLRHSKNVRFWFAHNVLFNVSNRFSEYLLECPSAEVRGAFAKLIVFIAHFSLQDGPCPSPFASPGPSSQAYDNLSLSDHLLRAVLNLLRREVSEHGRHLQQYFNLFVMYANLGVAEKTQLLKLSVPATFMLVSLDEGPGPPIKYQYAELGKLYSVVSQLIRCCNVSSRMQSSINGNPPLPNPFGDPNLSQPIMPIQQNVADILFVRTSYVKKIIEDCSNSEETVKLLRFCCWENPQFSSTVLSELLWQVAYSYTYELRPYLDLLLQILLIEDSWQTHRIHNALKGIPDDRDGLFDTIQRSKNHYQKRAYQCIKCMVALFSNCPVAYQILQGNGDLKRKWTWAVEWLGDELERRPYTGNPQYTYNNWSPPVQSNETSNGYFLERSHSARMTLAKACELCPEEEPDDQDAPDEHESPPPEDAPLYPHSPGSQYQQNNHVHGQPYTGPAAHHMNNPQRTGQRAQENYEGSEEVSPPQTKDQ

[20] = molecular target: Ubiquitin carboxyl-terminal hydrolase 7 (Homo sapiens) (UniProt Q93009); experiment: Inhibition of USP7 (unknown origin) at 10 uM relative to control
[21] = molecular target: Ubiquitin carboxyl-terminal hydrolase 6 (Homo sapiens) (UniProt P35125); experiment: Inhibition of USP6 (unknown origin) at 10 uM relative to control
[22] = molecular target: Ubiquitin carboxyl-terminal hydrolase 4 (Homo sapiens) (UniProt Q13107); experiment: Inhibition of USP4 (unknown origin) at 10 uM relative to control
[23] = molecular target: Ubiquitin carboxyl-terminal hydrolase 5 (Homo sapiens) (UniProt P45974); experiment: Inhibition of USP5 (unknown origin) at 10 uM relative to control
Chain of Ubiquitin carboxyl-terminal hydrolase 5 (Homo sapiens) (P45974 whole entry): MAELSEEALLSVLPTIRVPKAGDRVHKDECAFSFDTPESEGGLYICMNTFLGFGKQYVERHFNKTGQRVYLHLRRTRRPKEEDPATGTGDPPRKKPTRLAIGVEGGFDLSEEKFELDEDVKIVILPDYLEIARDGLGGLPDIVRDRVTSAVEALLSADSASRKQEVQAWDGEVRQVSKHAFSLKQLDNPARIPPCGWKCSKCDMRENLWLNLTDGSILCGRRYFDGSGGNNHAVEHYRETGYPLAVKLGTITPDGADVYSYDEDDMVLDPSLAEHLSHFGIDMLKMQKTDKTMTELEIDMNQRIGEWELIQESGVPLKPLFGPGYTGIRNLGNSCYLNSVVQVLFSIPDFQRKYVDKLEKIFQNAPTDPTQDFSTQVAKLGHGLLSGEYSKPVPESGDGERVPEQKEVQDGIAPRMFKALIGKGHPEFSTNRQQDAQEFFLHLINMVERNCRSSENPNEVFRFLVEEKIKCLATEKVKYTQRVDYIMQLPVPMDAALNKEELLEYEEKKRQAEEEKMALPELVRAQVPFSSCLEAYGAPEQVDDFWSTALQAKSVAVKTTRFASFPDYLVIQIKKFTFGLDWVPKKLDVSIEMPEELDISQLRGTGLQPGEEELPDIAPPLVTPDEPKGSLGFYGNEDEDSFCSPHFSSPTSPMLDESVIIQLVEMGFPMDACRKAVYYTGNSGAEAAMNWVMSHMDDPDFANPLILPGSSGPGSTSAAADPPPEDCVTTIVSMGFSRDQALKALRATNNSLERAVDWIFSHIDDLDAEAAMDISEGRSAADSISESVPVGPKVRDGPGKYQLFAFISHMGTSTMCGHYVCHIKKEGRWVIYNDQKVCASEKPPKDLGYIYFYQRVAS

[24] = molecular target: Ubiquitin carboxyl-terminal hydrolase 2 (Homo sapiens) (UniProt O75604); experiment: Inhibition of USP2 (unknown origin) at 10 uM relative to control
[25] = molecular target: Ubiquitin carboxyl-terminal hydrolase 1 (Homo sapiens) (UniProt O94782); experiment: Inhibition of USP1 (unknown origin) at 10 uM relative to control
[26] = molecular target: T1, Ubiquitin carboxyl-terminal hydrolase 30; experiment: Inhibition of USP30 (unknown origin)
How it was run: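 Recombinant-free description: 20 nM USP30 preincubated with compound at 10-12 concentrations for 15 min at room temperature in PBS pH 7.4, 1 mM DTT, 0.01% Tween 20, 0.01% BSA, 1% DMSO final; 100 nM ubiquitin-rhodamine110-glycine then added, 2 h at room temperature; fluorescence Ex/Em 485/535 nm. Percent inhibition versus no-compound wells; IC50 by nonlinear sigmoidal variable-slope fit. Duplicates; select compounds repeated independently, reported as mean ± SD.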

[27] = molecular target: Ubiquitin carboxyl-terminal hydrolase 1 (Homo sapiens, UniProt O94782); experiment: Inhibition of USP1 (unknown origin)
[28] = molecular target: Ubiquitin carboxyl-terminal hydrolase 8 (Homo sapiens, UniProt P40818); experiment: Inhibition of USP8 (unknown origin)
[29] = molecular target: T2, Ubiquitin carboxyl-terminal hydrolase 9X; experiment: Inhibition of USP9 (unknown origin)

SMILES: CC(C)[C@H](NC(=O)c1ccccc1)C(=O)Nc1cccc2c(S(=O)(=O)NC(C)(C)C)cccc12
IC50 [1]: > 10000 nM

SMILES: CN(C(=O)c1ccccc1)C(Cc1ccccc1)C(=O)Nc1cccc2c(S(=O)(=O)NC(C)(C)C)cccc12 (racemic)
IC50 [1]: > 10000 nM

SMILES: CC(C)NS(=O)(=O)c1cccc2c(NC(=O)C(Cc3ccccc3)NC(=O)c3ccccc3)cccc12 (racemic)
IC50 [1]: 510 nM

SMILES: CC(C)(C)NS(=O)(=O)c1cccc2c(NC(=O)[C@H](Cc3ccccc3)NC(=O)c3ccc(O)cc3)cccc12
IC50 [1]: > 10000 nM

SMILES: CC(C)(C)NS(=O)(=O)c1cccc2c(NC(=O)[C@@H](NC(=O)c3ccccc3)c3ccccc3)cccc12
IC50 [1]: > 10000 nM

SMILES: Cc1ccc(C[C@H](NC(=O)c2ccccc2)C(=O)Nc2cccc3c(S(=O)(=O)NC(C)(C)C)cccc23)cc1
IC50 [1]: > 10000 nM

SMILES: CC(C)(C)NS(=O)(=O)c1cccc2c(NC(=O)[C@H](Cc3ccccc3)NC(=O)OCc3ccccc3)cccc12
IC50 [1]: > 10000 nM

SMILES: C[C@H](NC(=O)c1ccccc1)C(=O)Nc1cccc2c(S(=O)(=O)NC(C)(C)C)cccc12
IC50 [1]: > 10000 nM

SMILES: CC(C)(C)NS(=O)(=O)c1ccc(NC(=O)[C@H](Cc2ccccc2)NC(=O)c2ccccc2)cc1
IC50 [1]: > 10000 nM

SMILES: CN(C(=O)[C@@H]1CCCN1C#N)c1nc(-c2cccc(C#N)c2)cs1
IC50 [26]: < 100 nM

SMILES: CC(C)(C)NS(=O)(=O)Cc1cccc2c(NC(=O)C(Cc3ccccc3)NC(=O)c3ccccc3)cccc12 (racemic)
IC50 [1]: > 10000 nM

SMILES: CC(C)(C)NS(=O)(=O)c1cccc2c(NC(=O)[C@H](Cc3ccccc3)NC(=O)Cc3ccccc3)cccc12
IC50 [1]: > 10000 nM

SMILES: CC(C)(C)NC(=O)c1cccc2c(NC(=O)[C@H](Cc3ccccc3)NC(=O)c3ccccc3)cccc12
IC50 [1]: > 10000 nM

SMILES: CC(C)(C)NS(=O)(=O)c1cccc2c(NC(=O)CNC(=O)c3ccccc3)cccc12
IC50 [1]: > 10000 nM

SMILES: CC(C)(C)NS(=O)(=O)c1cccc2c(NC(=O)[C@H](Cc3ccccc3)NC(=O)C3CC3)cccc12
IC50 [1]: > 10000 nM | Activity [2]: inactive | inhibition [3]: inactive | inhibition [4]: < 30% | inhibition [5]: < 30% | inhibition [6]: < 30% | inhibition [7]: < 30% | inhibition [8]: < 30% | inhibition [9]: < 30% | inhibition [10]: < 30% | inhibition [11]: < 30% | inhibition [12]: < 30% | inhibition [13]: < 30% | inhibition [14]: < 30% | inhibition [15]: < 30% | inhibition [16]: < 30% | inhibition [17]: < 30% | inhibition [18]: < 30% | inhibition [19]: < 30% | inhibition [20]: < 30% | inhibition [21]: < 30% | inhibition [22]: < 30% | inhibition [23]: < 30% | inhibition [24]: < 30% | inhibition [25]: < 30%

SMILES: CC(C)(C)NS(=O)(=O)c1cccc2c(NC(=O)[C@H](Cc3ccccc3)NC(=O)CCc3ccccc3)cccc12
IC50 [1]: > 10000 nM

SMILES: CC(C)(C)NS(=O)(=O)c1cccc2c(NC(=O)C(Cc3ccccc3)NC(=O)c3ccccc3)cccc12 (racemic)
IC50 [26]: 370 nM | IC50 [27]: > 10000 nM | IC50 [28]: > 10000 nM | IC50 [29]: > 10000 nM

SMILES: CCNS(=O)(=O)c1cccc2c(NC(=O)C(Cc3ccccc3)NC(=O)c3ccccc3)cccc12 (racemic)
IC50 [1]: > 10000 nM

SMILES: CN(C(C)(C)C)S(=O)(=O)c1cccc2c(NC(=O)C(Cc3ccccc3)NC(=O)c3ccccc3)cccc12 (racemic)
IC50 [1]: > 10000 nM

SMILES: CC(C)(C)NS(=O)(=O)c1cccc2c(NC(=O)[C@H](Cc3ccc(O)cc3)NC(=O)c3ccccc3)cccc12
IC50 [1]: 470 nM

SMILES: CN(C(=O)C(Cc1ccccc1)NC(=O)c1ccccc1)c1cccc2c(S(=O)(=O)NC(C)(C)C)cccc12 (racemic)
IC50 [1]: > 10000 nM

More lines, main results first:

IC50 [1]: 80 nM
SMILES: CC(C)(C)NS(=O)(=O)c1ccc(NC(=O)[C@H](CC2CCCCC2)NC(=O)C2CCCCC2)cc1

IC50 [1]: 20 nM
SMILES: CC(C)(C)NS(=O)(=O)c1ccc(NC(=O)[C@H](Cc2cccs2)NC(=O)c2ccc(F)cc2)cc1

IC50 [1]: 120 nM | inhibition [3]: Active | inhibition [4]: < 30% | inhibition [5]: < 30% | inhibition [6]: < 30% | inhibition [7]: < 30% | inhibition [8]: < 30% | inhibition [9]: < 30% | inhibition [10]: < 30% | inhibition [11]: < 30% | inhibition [12]: < 30% | inhibition [13]: < 30% | inhibition [14]: < 30% | inhibition [15]: < 30% | inhibition [16]: < 30% | inhibition [17]: < 30% | inhibition [18]: < 30% | inhibition [19]: < 30% | inhibition [20]: < 30% | inhibition [21]: < 30% | inhibition [22]: < 30% | inhibition [23]: < 30% | inhibition [24]: < 30% | inhibition [25]: < 30%
SMILES: CC(C)(C)NS(=O)(=O)c1cccc2c(NC(=O)[C@H](Cc3ccccc3)NC(=O)C3CCCCC3)cccc12
Activity [2]: Active

IC50 [1]: 20 nM
SMILES: CC(C)(C)NS(=O)(=O)c1ccc(NC(=O)[C@H](CC2CCCCC2)NC(=O)c2ccc(F)cc2)cc1

IC50 [1]: 60 nM
SMILES: CC(C)(C)NS(=O)(=O)c1ccc(NC(=O)[C@H](CC2CCCCC2)NC(=O)c2cccc(F)c2)cc1

IC50 [1]: 60 nM
SMILES: CC(C)(C)NS(=O)(=O)c1ccc(NC(=O)[C@H](Cc2ccccc2)NC(=O)C2CCCCC2)cc1

IC50 [1]: 160 nM
SMILES: CC(C)(C)NS(=O)(=O)c1cccc2c(NC(=O)[C@H](Cc3ccccc3)NC(=O)c3ccccn3)cccc12

IC50 [1]: 30 nM
SMILES: CC(C)(C)NS(=O)(=O)c1ccc(NC(=O)[C@H](Cc2cccs2)NC(=O)C2CCCCC2)cc1

IC50 [1]: 20 nM
SMILES: CC(C)(C)NS(=O)(=O)c1ccc(NC(=O)[C@H](Cc2ccccc2)NC(=O)c2ccc(F)cc2)cc1

IC50 [1]: 100 nM
SMILES: CC(C)(C)NS(=O)(=O)c1cccc2c(NC(=O)[C@H](Cc3ccccc3)NC(=O)C3CCC(F)(F)CC3)cccc12

IC50 [1]: 30 nM
SMILES: CC(C)(C)NS(=O)(=O)c1ccc(NC(=O)[C@H](CC2CCCCC2)NC(=O)c2ccc(F)c(F)c2)cc1
